What was measured:
Beta-TC6 [1] = assay: In vitro efficacy to inhibit glucose stimulated insulin release in beta-TC6 cells […]; assay type: functional
Beta-TC3 [2] = assay: Ability to repolarize beta-TC3 cell membrane potential; assay type: functional, cell-based, Rattus norvegicus; details: Mus musculus
Rattus norvegicus [3] = species: Rattus norvegicus; assay: Relaxation of phenylephrine precontracted rat isolated aorta rings.; assay type: functional, organism-based
Beta-TC6 [4] = assay: In vitro ability to inhibit glucose stimulated insulin release in beta-TC6 cells […]; assay type: functional, cell-based; details: Mus musculus
Beta-TC3 [5] = assay: Ability to repolarize beta-TC3 cell membrane potential; Not significant; assay type: functional, cell-based, Rattus norvegicus
Beta-TC6 [6] = assay: In vitro ability to inhibit glucose stimulated insulin release in beta-TC6 cells […]; Not active; assay type: functional, cell-based
Beta-TC3 [7] = assay: Effect on membrane potential of mitochondria in beta-TC3 cells […]; assay type: functional; details: Mus musculus, read-out: ED50 (the source's name)
A10 [8] = assay: Effect on membrane potential of mitochondria in A10 smooth muscle cells from rats; assay type: functional; details: Rattus norvegicus, read-out: ED50 (the source's name)
HepG2 [9] = assay: (§1) Maximum effect on glucose utilization in HepG2 cells expressed as % of full stimulation; assay type: functional; details: Homo sapiens
Procedure, shortened: (§2)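 HEP-G2 glucose oxidation: 2×10^4 cells/well incubated overnight at 37 °C, 5% CO2. Compounds diluted from 100× DMSO stocks into medium with 10 μCi/mL D-(5-3H)-glucose, in duplicate, 3 h at 37 °C. Lysed with 10% TCA; 3H-water separated by evaporation and counted. Mean ± SEM of three experiments.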

Rattus norvegicus [10] = species: Rattus norvegicus; assay: Efficacy to inhibit insulin release from rat islets; assay type: functional, organism-based
Rattus norvegicus [11] = species: Rattus norvegicus; assay: Inhibitory effect on insulin release from rat islets; assay type: functional, organism-based
HepG2 [12] = assay: (§3) Effective concentration required for stimulation of glucose utilization in Hepatocytes (HEP-G2 cells); assay type: functional, cell-based; details: Homo sapiens; procedure, shortened: as §2
Rattus norvegicus [13] = species: Rattus norvegicus; assay: Effective concentration required relaxation of precontracted rat aorta ring; assay type: functional, organism-based
A10 [14] = assay: Effect on membrane potential of mitochondria of A10 smooth muscle cells in rats; assay type: functional; details: Rattus norvegicus, read-out: ED50 (the source's name)
Rattus norvegicus [15] = species: Rattus norvegicus; assay: Effect on insulin release from rat islets; assay type: functional, organism-based
Beta-TC3 [16] = assay: Effect on membrane potential of mitochondria of beta-TC3 cells in rats; assay type: functional, Rattus norvegicus; details: Mus musculus, read-out: ED50 (the source's name)
HepG2 [17] = assay: as §3; assay type: functional, cell-based, Rattus norvegicus; details: Homo sapiens; procedure, shortened: as §2
HepG2 [18] = assay: as §1; assay type: functional, Rattus norvegicus; details: Homo sapiens; procedure, shortened: as §2
Rattus norvegicus [19] = species: Rattus norvegicus; assay: Efficacy on insulin release from rat islets; assay type: functional, organism-based

Row | IC50 (Beta-TC3 [2]) | IC50 (Rattus norvegicus [3]) | IC50 (Beta-TC6 [4]) | IC50 (Beta-TC3 [5]) | Compound | Efficacy (Beta-TC6 [1]) | further results
1 | 18 µM | 20.3 µM | 4.4 µM | – | C[C@@H](/N=C(\NC#N)Nc1cc(C(F)(F)F)cc(C(F)(F)F)c1)C(C)(C)C | 68% | –
2 | – | 85 µM | – | Not Active | CC(C)CC/N=C(\NC#N)Nc1cc(F)cc(F)c1 | – | IC50 (Beta-TC6 [6]): Not Active
3 | 12 µM | 11.9 µM | 13.7 µM | – | C[C@H](/N=C(\NC#N)Nc1cc(C(F)(F)F)cc(C(F)(F)F)c1)C(C)(C)C | 67% | –
4 | – | – | 41.4 µM | Not Active | CC(C)/N=C(\NC#N)Nc1cc(C(F)(F)F)cc(C(F)(F)F)c1 | 20% | –
5 | – | 43.8 µM | 16.1 µM | Not Active | C[C@@H](/N=C(\NC#N)Nc1cc(Cl)cc(Cl)c1)c1ccccc1 | 22% | –
6 | 25 µM | – | 39.8 µM | – | C[C@H](/N=C(\NC#N)Nc1cc(Cl)cc(Cl)c1)c1ccccc1 | 27% | –
7 | – | 75 µM | – | Not Active | COc1cc(N/C(=N/C2CCCC2)NC#N)cc(C(F)(F)F)c1 | – | IC50 (Beta-TC6 [6]): Not Active
8 | – | 52 µM | – | Not Active | CC(C)/N=C(\NC#N)Nc1cc(Cl)cc(Cl)c1 | – | IC50 (Beta-TC6 [6]): Not Active
9 | 4.7 µM | > 300 µM | 5.45 µM | – | N#CN/C(=N\C1CCCC1)Nc1cc(C(F)(F)F)cc(C(F)(F)F)c1 | 65% | EC50 (Beta-TC3 [7]): > 30 µM; EC50 (A10 [8]): 1 µM; Emax (HepG2 [9]): 95%; Efficacy (Rattus norvegicus [10]): 65%; IC50 (Rattus norvegicus [11]): 1.24 µM; EC50 (HepG2 [12]): 10.4 µM
10 | – | – | – | Not Active | CCC(C)(C)/N=C(\NC#N)Nc1cc(C(F)(F)F)cc(C(F)(F)F)c1 | – | IC50 (Beta-TC6 [6]): Not Active
11 | – | – | – | – | N#C/N=C(\Nc1cccnc1)NC1(c2cccc(Cl)c2)CCC1 | – | EC50 (Rattus norvegicus [13]): 113 µM
12 | 24 µM | – | 48.5 µM | – | CCC(C)(C)/N=C(\NC#N)Nc1cc(Cl)cc(Cl)c1 | 32% | –
13 | 19 µM | – | – | – | CCC/N=C(\NC#N)Nc1cc(C(F)(F)F)cc(C(F)(F)F)c1 | 53% | –
14 | 12 µM | 75 µM | 28.7 µM | – | N#CN/C(=N\C1CCCC1)Nc1cc(Cl)cc(Cl)c1 | 18% | –
15 | 5.5 µM | 17.6 µM | 5.2 µM | – | CC(C)C(C)/N=C(\NC#N)Nc1cc(C(F)(F)F)cc(C(F)(F)F)c1 (stereo unspecified) | 69% | –
16 | 20 µM | – | 2.8 µM | – | N#CN/C(=N\C1(c2cccc(Cl)c2)CCC1)Nc1cc(C(F)(F)F)cc(C(F)(F)F)c1 | 66% | –
17 | 4.7 µM | – | – | – | CC(C)CC/N=C(\NC#N)Nc1cc(C(F)(F)F)cc(C(F)(F)F)c1 | 77% | –
18 | 0.8 µM | – | 4.2 µM | – | CC(C)CC/N=C(\NC#N)Nc1cc(Cl)cc(Cl)c1 | 60% | EC50 (A10 [14]): 2 µM; IC50 (Rattus norvegicus [15]): 3.8 µM; EC50 (Beta-TC3 [16]): > 30 µM; EC50 (HepG2 [17]): 22 µM; Emax (HepG2 [18]): 98%; Efficacy (Rattus norvegicus [19]): 72%
19 | – | – | 1.2 µM | Not Active | CC(C)CC/N=C(\NC#N)Nc1cccnc1 | 23% | –
20 | 13.7 µM | 12.8 µM | – | – | CC1=Nc2ccc(Cl)cc2S(=O)(=O)N1 [DIAZOXIDE] | 23% | –
21 | – | 0.8 µM | > 100 µM | Not Active | CC(N/C(=N\C#N)Nc1ccncc1)C(C)(C)C (stereo unspecified) [PINACIDIL ANHYDROUS] | – | –
